Where two headings read alike, the source gives them in different places. Marks after values point to notes of the source that are not given here.
Assays:
[1] = type: in vivo, human; settings: for CL/F / Vd/F: acalabrutinib; for CL/F / Vd/F / half-life: arithmetic mean (SD); for AUC: AUC0‐inf; for Vd/F: Vz/F; for half-life: t1/2, total plasma acalabrutinib; for Tmax: median (minimum, maximum)
Safety evaluation = type: in vivo, human; settings: for Number (%) of subjects with TEAEs: single oral 50-mg dose
Outline: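 After an overnight fast, subjects took a single oral 50-mg dose as capsules with ≈240 mL water on day 1. AEs were collected until follow-up contact 14 days post-dose. Safety monitoring covered concomitant medications, serial hematology, serum chemistry and urinalysis, vital signs, 12-lead ECGs and physical examinations. Findings were summarized descriptively.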

[2] = Urinary excretion and renal clearance after a single 50-mg dose; type: in vivo, human; settings: for CL renal: human, urine, oral, 50 mg, mean renal clearance
Outline: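 In study 2, a single oral 50-mg capsule was taken with ≈240 mL water after an overnight fast. Urine was collected predose, 0–4 h and 4–24 h post-dose and pooled per interval for each subject. Analytes were quantified by validated LC-MS/MS with deuterated internal standards over a nominal urine range of 5 to 5000 ng/mL.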

[3] = Earlier clinical studies of acalabrutinib; type: in vivo, human; settings: 400-mg vs 50-mg dose, healthy subjects (data on file)
[4] = In vitro protein binding in α1-acid glycoprotein solution; type: in vitro ADME; settings: human
human serum albumin = human serum albumin (Homo sapiens, UniProt P02768); experiment: In vitro protein binding in human serum albumin solution; type: in vitro ADME
[5] = cited from earlier work
human plasma = experiment: In vitro protein binding in human plasma; type: in vitro ADME; settings: in humans (plasma)
[6] = In vitro protein binding in human plasma; type: in vitro ADME; settings: human, plasma
[7] = both, human, plasma, po, 50 mg, single oral 50-mg dose, Control (n = 13)
[8] = both, human, plasma, po, 50 mg, single oral 50-mg dose, Mild (n = 6)
[9] = both, human, plasma, po, 50 mg, single oral 50-mg dose, Moderate (n = 6)
[10] = human, plasma, po, 50 mg, single oral 50-mg dose, Severe (n = 8)
[11] = plasma acalabrutinib, Mild vs normal hepatic function (reference)
[12] = plasma acalabrutinib, Moderate vs normal hepatic function (reference)
[13] = plasma acalabrutinib, Severe vs normal hepatic function (reference)
[14] = severe hepatic impairment, study 2
[15] = acalabrutinib, matched normal hepatic function subjects
[16] = acalabrutinib, subjects with severe hepatic impairment
[17] = healthy subjects (n = 17), relative to no pretreatment
[18] = healthy subjects, single 400-mg dose

Chain of human serum albumin (P02768 25-609): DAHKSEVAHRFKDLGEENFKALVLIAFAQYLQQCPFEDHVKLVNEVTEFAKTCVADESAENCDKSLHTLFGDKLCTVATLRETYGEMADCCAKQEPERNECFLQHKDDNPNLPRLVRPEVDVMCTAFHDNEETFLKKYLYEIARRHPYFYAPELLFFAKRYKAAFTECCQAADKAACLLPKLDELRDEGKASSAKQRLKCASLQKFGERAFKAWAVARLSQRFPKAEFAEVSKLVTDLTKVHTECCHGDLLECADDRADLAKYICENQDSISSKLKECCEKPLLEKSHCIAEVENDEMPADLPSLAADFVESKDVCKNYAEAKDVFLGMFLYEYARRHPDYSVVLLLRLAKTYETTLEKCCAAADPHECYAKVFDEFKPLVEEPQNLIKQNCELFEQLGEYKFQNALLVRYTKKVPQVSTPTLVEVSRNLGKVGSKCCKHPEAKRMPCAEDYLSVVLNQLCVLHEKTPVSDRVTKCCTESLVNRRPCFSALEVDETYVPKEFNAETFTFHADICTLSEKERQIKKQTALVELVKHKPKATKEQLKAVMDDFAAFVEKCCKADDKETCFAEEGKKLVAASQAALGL

CC#CC(=O)N1CCC[C@H]1c1nc(-c2ccc(C(=O)Nc3ccccn3)cc2)c2c(N)nccn12 [Acalabrutinib]
CL/F ([1]; single oral 50-mg dose, Control (n = 13)): 218.1 ± 103.1 ^a L/h | CL/F ([1]; single oral 50-mg dose, Mild (n = 6)): 156.6 ± 91.1 L/h | CL/F ([1]; single oral 50-mg dose, Moderate (n = 6)): 280.8 ± 372.7 L/h | CL/F ([1]; single oral 50-mg dose, Severe (n = 8)): 48.7 ± 30.7 L/h | CL/F ([1]; single oral 50-mg dose, Severe (n = 8), listed as acalabrutinib): 48.7 L/h | AUC ([1]; both, human, plasma, oral, 50 mg, LS Mean, plasma acalabrutinib, ANOVA, exponentiated LSM, Control, n 13): 250 ng·h/mL | AUC ([1]; both, human, plasma, oral, 50 mg, LS Mean, plasma acalabrutinib, ANOVA, exponentiated LSM, Mild, n 6): 366 ng·h/mL | AUC ([1]; both, human, plasma, oral, 50 mg, LS Mean, plasma acalabrutinib, ANOVA, exponentiated LSM, Moderate, n 6): 326 ng·h/mL | Cmax ([1]; both, human, plasma, oral, 50 mg, Cmax, LS Mean, plasma acalabrutinib, ANOVA, exponentiated LSM, Control, n 14): 152 ng/mL | Cmax ([1]; both, human, plasma, oral, 50 mg, Cmax, LS Mean, plasma acalabrutinib, ANOVA, exponentiated LSM, Mild, n 6): 292 ng/mL | Cmax ([1]; both, human, plasma, oral, 50 mg, Cmax, LS Mean, plasma acalabrutinib, ANOVA, exponentiated LSM, Moderate, n 6): 156 ng/mL | AUC ([1]; both, human, plasma, po, 50 mg, total plasma acalabrutinib, single oral 50-mg dose, Control (n = 13), geometric mean (geometric CV%)): 250 ng·h/mL | AUC ([1]; both, human, plasma, po, 50 mg, total plasma acalabrutinib, single oral 50-mg dose, Mild (n = 6), geometric mean (geometric CV%)): 366 ng·h/mL | AUC ([1]; both, human, plasma, po, 50 mg, total plasma acalabrutinib, single oral 50-mg dose, Moderate (n = 6), geometric mean (geometric CV%)): 326 ng·h/mL | Cmax ([1]; both, human, plasma, po, 50 mg, Cmax, total plasma acalabrutinib, single oral 50-mg dose, fasted, Control, normal hepatic function (n = 14), geometric mean (geometric CV%)): 152 ng/mL | Cmax ([1]; both, human, plasma, po, 50 mg, Cmax, total plasma acalabrutinib, single oral 50-mg dose, fasted, Mild, Child-Pugh class A (n = 6), geometric mean (geometric CV%)): 292 ng/mL | Cmax ([1]; both, human, plasma, po, 50 mg, Cmax, total plasma acalabrutinib, single oral 50-mg dose, fasted, Moderate, Child-Pugh class B (n = 6), geometric mean (geometric CV%)): 156 ng/mL | Vd/F [1, 7]: 722 ± 520 L | Vd/F [1, 8]: 471 ± 222 L | Vd/F [1, 9]: 2140 ± 2720 L | half-life [1, 7]: 2.2 ± 0.8 h | half-life [1, 8]: 2.3 ± 0.9 h | half-life [1, 9]: 7.9 ± 12.7 h | Tmax ([1]; both, human, plasma, po, 50 mg, total plasma acalabrutinib, single oral 50-mg dose, Control (n = 14)): 0.6 h | Tmax ([1]; both, human, plasma, po, 50 mg, total plasma acalabrutinib, single oral 50-mg dose, Mild (n = 6)): 0.8 h | Tmax ([1]; both, human, plasma, po, 50 mg, total plasma acalabrutinib, single oral 50-mg dose, Moderate (n = 6)): 1 h | AUC ([1]; human, plasma, oral, 50 mg, LS Mean, plasma acalabrutinib, ANOVA, exponentiated LSM, Severe, n 8): 1170 ng·h/mL | Cmax ([1]; human, plasma, oral, 50 mg, Cmax, LS Mean, plasma acalabrutinib, ANOVA, exponentiated LSM, Severe, n 8): 726 ng/mL | AUC ([1]; human, plasma, po, 50 mg, total plasma acalabrutinib, single oral 50-mg dose, Severe (n = 8), geometric mean (geometric CV%)): 1170 ng·h/mL | Cmax ([1]; human, plasma, po, 50 mg, Cmax, total plasma acalabrutinib, single oral 50-mg dose, fasted, Severe, Child-Pugh class C (n = 8), geometric mean (geometric CV%)): 726 ng/mL | Vd/F [1, 10]: 167 ± 70.3 L | half-life [1, 10]: 2.7 ± 1.1 h | AUC0‐inf GMR: Test/Reference [1, 11]: 146.2% | Cmax GMR: Test/Reference [1, 11]: 191.3% | AUC0‐inf GMR: Test/Reference [1, 12]: 130.5% | Cmax GMR: Test/Reference [1, 12]: 102.2% | AUC0‐inf GMR: Test/Reference [1, 13]: 467.3% | Cmax GMR: Test/Reference [1, 13]: 476.2% | increase of unbound acalabrutinib AUC0‐last compared with control subjects [1, 14]: 3.6 fold | increase of unbound acalabrutinib Cmax compared with control subjects [1, 14]: 3.8 fold | increase of acalabrutinib Cmax compared with control subjects ([1]; single 50-mg dose, mild hepatic impairment): 1.9 fold | increase of acalabrutinib AUC compared with control subjects ([1]; single 50-mg dose, mild hepatic impairment (Child-Pugh class A)): 1.90 fold | difference in acalabrutinib Cmax compared with control subjects ([1]; single 50-mg dose, moderate hepatic impairment): did not result in any appreciable difference | increase of acalabrutinib AUC compared with control subjects ([1]; single 50-mg dose, moderate hepatic impairment (Child-Pugh class B)): 1.48 fold | Cmax ([1]; total plasma acalabrutinib, single oral 50-mg dose, fasted, Moderate, Child-Pugh class B (n = 6), geometric mean (geometric CV%)): 155.7 (246.9) ng/mL | AUC0‐inf ([1]; total plasma acalabrutinib, single oral 50-mg dose, Moderate (n = 6), geometric mean (geometric CV%)): 326.4 (177.9) ng • h/mL | Number (%) of subjects with TEAEs (Safety evaluation; Control (n = 14)): 0 | Number (%) of subjects with TEAEs (Safety evaluation; Mild hepatic impairment (n = 6)): 2 (33) | Number (%) of subjects with TEAEs (Safety evaluation; Moderate hepatic impairment (n = 6)): 0 | Number (%) of subjects with TEAEs (Safety evaluation; Overall (N = 34)): 3 (9) | Number (%) of subjects with TEAEs (Safety evaluation; Severe hepatic impairment (n = 8)): 1 (13) | tolerability (Safety evaluation; single oral dose of 50 mg, healthy subjects and subjects with mild, moderate, or severe hepatic impairment): well tolerated | deaths, serious AEs, discontinuations due to AEs (Safety evaluation; single oral dose of 50 mg, study 1 and study 2): no deaths, serious AEs, or subject discontinuations due to AEs | renal clearance as share of the systemic clearance [2, 15]: ≈ 0.5% | renal clearance as share of the apparent systemic clearance [2, 16]: ≈ 1.7% | CL renal [2, 15]: 21.2 mL/min | CL renal [2, 16]: 12.9 mL/min | share of the 50‐mg oral dose excreted in urine ([2]; matched normal hepatic function subjects, 24-hour urine collection interval): ≈ 0.6% | share of the 50‐mg oral dose excreted in urine ([2]; subjects with severe hepatic impairment): approximately 1.8% | clinical margin of safety for the 50‐mg dose, AUC0‐last [3]: ~16 fold | clinical margin of safety for the 50‐mg dose, Cmax [3]: ≈ 7.5 fold | fraction unbound [4]: 0.589 | fraction unbound (human serum albumin): 0.063 | mean elimination t1/2 [5]: ≈ 1 hour | increase of mean plasma AUC0‐last in the presence of itraconazole [5, 17]: 5.1 fold | increase of mean plasma Cmax in the presence of itraconazole [5, 17]: 3.9 fold | mean AUC0‐last [5, 18]: 3966 ng·h/mL | mean Cmax [5, 18]: 1672 ng/mL | free fraction (percentage unbound) (human plasma): 2.5% | fraction unbound [6]: 0.025
